In the library only some 4.8% were active in any assay of this set; here they are far more common.
NR3A LBD binder = NR3A (human) ligand-binding domain modulation; Tm shift relative to glycine control, % at 25 µM; AID 1259313; actives 2.5% (n = 340,000); NR3A LBD differential scanning fluorimetry, Tm shift; 0% = protein alone, 100% = glycine-bound protein;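 active = melting temperature shift of at least 10% of the positive control shift, at one fixed dose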
UCH37 inh = blocks the human deubiquitinase UCH37; Q9Y5K5; inhibition, % (no concentration beside the values); AID 588478; actives 0.33% (n = 330,000); purified proteasome/UCH37, Ub-AMC cleavage fluorescence;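 active = mean inhibition over replicate wells above about 20%, limit read from the data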
Target sequence (Q9Y5K5 whole entry, looked up): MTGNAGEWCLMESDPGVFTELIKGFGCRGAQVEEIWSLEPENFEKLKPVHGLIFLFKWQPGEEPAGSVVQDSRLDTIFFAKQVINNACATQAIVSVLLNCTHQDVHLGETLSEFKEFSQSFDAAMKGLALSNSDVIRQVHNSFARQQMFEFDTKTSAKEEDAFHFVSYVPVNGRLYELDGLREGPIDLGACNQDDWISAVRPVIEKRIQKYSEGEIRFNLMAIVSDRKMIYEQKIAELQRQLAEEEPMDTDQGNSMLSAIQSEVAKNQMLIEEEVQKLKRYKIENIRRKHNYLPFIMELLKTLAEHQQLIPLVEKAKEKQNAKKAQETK
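system = Proteasome-associated human UCH37 deubiquitinase | amount = 0.15 nM proteasome as dispensed | medium = pH 7.4 Tris-HCl (50 mM) with ovalbumin, ATP-MgCl2, DTT | incubation = 30 min preincubation with enzyme, 25 min cleavage at room temperature | detection = AMC fluorescence 355/460 nm | read-out basis = percent inhibition | controls = no-proteasome and no-compound wells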
PAFAH1B3 FP inh = PAFAH1B3 (human) inhibition; actives 0.28% (n = 340,000); recombinant PAFAH1B3, FP-rhodamine probe, fluorescence polarization; Q15102; AID 492972; inhibition, % at 3.39 µM;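 active = inhibition above the screen-wide average of all tested compounds plus 3 SD, cut at about 25% in these data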
PAFAH1B2 inh = PAFAH1B2 (human) inhibition; P68402; recombinant PAFAH1B2, FP-rhodamine activity probe, fluorescence polarization; inhibition, % at 3.39 µM; actives 1.2% (n = 340,000);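 active = inhibition above the mean of all tested compounds plus 3 SD, cut at about 24% in these data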
Target sequence (P68402 whole entry, looked up): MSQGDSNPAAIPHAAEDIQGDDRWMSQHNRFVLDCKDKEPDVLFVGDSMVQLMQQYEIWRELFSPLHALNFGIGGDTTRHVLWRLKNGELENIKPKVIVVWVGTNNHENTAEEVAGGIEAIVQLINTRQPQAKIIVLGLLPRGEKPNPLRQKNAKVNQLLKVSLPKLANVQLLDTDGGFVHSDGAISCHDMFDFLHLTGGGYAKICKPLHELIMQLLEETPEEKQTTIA
PAFAH2 inh = PAFAH2 (human) inhibition. Q99487. recombinant PAFAH2, FP-rhodamine activity probe, fluorescence polarization. inhibition, % at 3.39 µM. actives 0.99% (n = 340,000);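 active = inhibition above the mean over all tested compounds plus 3 SD, cut at about 30% in these data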;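 also: inhibitors block probe labeling of enzyme so polarization drops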
pPAFAH inh = pPAFAH (human) enzyme inhibition. recombinant pPAFAH, FP-rhodamine probe fluorescence polarization. inhibition, % at 3.39 µM. Q13093. AID 463082. actives 1.5% (n = 330,000);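 active = inhibition above the mean inhibition across the screen plus 3 SD, cut at about 25% in these data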;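 also: inhibitors block binding of the rhodamine activity-based probe so polarization drops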
pPAFAH FP conf = pPAFAH (human) inhibition, confirmed. shares compounds with pPAFAH inh. recombinant pPAFAH, FP-Rh probe fluorescence polarization. inhibition, % at 3.39 µM. actives 72% (n = 2,300). AID 463230;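 active = mean inhibition of the triplicate above the hit cutoff set for the earlier primary screen, cut at about 25% in these data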
Each line names hits and unclear results; the compound was inactive in the other large screens (follow-up assays come after a bar, where shown).

Cc1nc(NCCNC(=O)c2ccco2)c2c(C)c(C)sc2n1	NR3A LBD binder 14
CCOc1ccc2c(c1)C(=O)c1cc(OCC(=O)O)ccc1-2	pPAFAH inh 37 | pPAFAH FP conf inactive
Cn1cc(/C=C/c2cc[n+](C)cc2)c2cc(Cl)ccc21	none
NNC(=O)c1cc2ccccc2cc1O	pPAFAH inh 43 | pPAFAH FP conf inactive
COc1ccc(S(=O)(=O)/N=C2/NC(=O)/C(=C\c3ccco3)S2)cc1	pPAFAH inh 35 | pPAFAH FP conf inactive
COc1cc(/C=C(\C#N)C(=O)c2ccc(O)c(O)c2)cc(I)c1O	PAFAH1B2 inh 86, PAFAH2 inh 67, pPAFAH inh 79 | pPAFAH FP conf 71
Cc1ccc(S(=O)(=O)N2[C@@H](c3cccc(C)c3)C(C(=O)O)=C[C@H]2C(C)(C)C)cc1	PAFAH1B2 inh 30.9
COc1ccc(/C=N/NC(=O)c2ccc(NC(=O)c3cccc([N+](=O)[O-])c3)cc2)c(OC)c1	NR3A LBD binder 18 (no result: UCH37 inh)
O=C(O)c1ccc(-n2cccc2/C=N\NC(=O)c2cc3cc(Br)ccc3o2)cc1	pPAFAH inh 48 (no result: UCH37 inh) | pPAFAH FP conf 25
CCOc1cccc(-c2c(C(=O)NN=Cc3cccnc3)nnn2-c2nonc2N)c1	none (no result: NR3A LBD binder, PAFAH1B3 FP inh, PAFAH1B2 inh, PAFAH2 inh, pPAFAH inh)
CCN=c1scc(C)n1/N=C/c1cc(Br)c(O)c(Br)c1	pPAFAH inh 40.8 (no result: UCH37 inh) | pPAFAH FP conf 25.0
Nc1nnc(CC(=O)NN=Cc2ccccc2OCc2ccc(F)cc2)s1	none (no result: NR3A LBD binder, PAFAH1B3 FP inh, PAFAH1B2 inh, PAFAH2 inh, pPAFAH inh)
CC(=O)c1ccccc1C(=O)N1CCCC(CCC(=O)N2CCN(c3ccccn3)CC2)C1 (centres undefined)	none
CCCCCCCCC(=O)NN=C(C)c1ccc(O)cc1O	none (no result: NR3A LBD binder, PAFAH1B3 FP inh, PAFAH1B2 inh, PAFAH2 inh, pPAFAH inh)
O=C(NCCO)c1cc2ccccc2cc1O	none
COc1ccc(NC(=S)NC(=O)c2ccccc2Cl)cc1	none
Cc1ccc(/C=C2\Oc3c(ccc(O)c3CN3CCN(C)CC3)C2=O)cc1	none
CC(=NNC(=O)Cn1nnc2ccccc21)c1ccco1	none (no result: NR3A LBD binder, PAFAH1B3 FP inh, PAFAH1B2 inh, PAFAH2 inh, pPAFAH inh)
Cc1cc(C(=O)NN=C2CCCC(=O)C2)c(C)o1	none (no result: NR3A LBD binder, PAFAH1B3 FP inh, PAFAH1B2 inh, PAFAH2 inh, pPAFAH inh)
CCN=c1scc(C)n1/N=C/c1ccc(O)c(O)c1O	pPAFAH inh 46.0 (no result: UCH37 inh) | pPAFAH FP conf inactive
O=C(O)CC(C(=O)O)N1C(=O)/C(=C/C=C/c2ccco2)SC1=S (centres undefined)	UCH37 inh 21.1, pPAFAH inh 67.6 | pPAFAH FP conf inactive
COCCN=c1scc(-c2cccs2)n1/N=C/c1ccc(O)c(O)c1O	pPAFAH inh 44.2 (no result: UCH37 inh) | pPAFAH FP conf 74.8
COc1ccc2cc3cc(C(=O)NCCc4ccc(OC)c(OC)c4)oc3nc2c1	none
O=C(O)CCCN1C(=O)/C(=C/C=C/c2ccco2)SC1=S	UCH37 inh 20.3, PAFAH2 inh 31.9, pPAFAH inh 61.3 | pPAFAH FP conf inactive
C/C(=N\NC(=O)c1c(Cl)cnn1C)c1ccc(NC(=O)c2ccc(Br)o2)cc1	NR3A LBD binder 14 (no result: UCH37 inh, pPAFAH inh)
COc1cc(NC(=O)c2cccc(F)c2)ccc1NC(=O)c1cc2ccccc2o1	NR3A LBD binder 36.0
CCCCC/C=C\C/C=C\C/C=C\CCCCC(=O)O	pPAFAH inh 38 | pPAFAH FP conf inactive
COc1ccccc1NS(=O)(=O)c1ccc(NN=C/C=C/c2ccccc2[N+](=O)[O-])c([N+](=O)[O-])c1	none (no result: NR3A LBD binder, PAFAH1B3 FP inh, PAFAH1B2 inh, PAFAH2 inh, pPAFAH inh)
CN(C)c1ccc(C=NNC(=O)CSc2ccccn2)cc1	none (no result: NR3A LBD binder, PAFAH1B3 FP inh, PAFAH1B2 inh, PAFAH2 inh, pPAFAH inh)
O=C(NCc1nc(-c2ccc(C(F)(F)F)cc2)no1)Nc1ccc(F)cc1F	none
CC1=CC=CC2=NC(=NS(=O)(=O)c3ccc(F)cc3F)c3ccccc3CN12	none (no result: NR3A LBD binder, PAFAH1B3 FP inh, PAFAH1B2 inh, PAFAH2 inh, pPAFAH inh)
O=C(O)CC(C(=O)O)N1C(=O)/C(=C/c2ccc(-c3nc4ccccc4s3)o2)SC1=S (centres undefined)	PAFAH2 inh 34.2, pPAFAH inh 65.1 | pPAFAH FP conf 42.1
COc1ccc(CCn2c(O)cc3nn(-c4nc5ccccc5s4)c(=O)c-3c2C)cc1	pPAFAH inh 56.0 | pPAFAH FP conf 43.8
O=C(NCC(=O)N1CCN(c2ccccc2O)CC1)C1CCCCC1	pPAFAH inh 37 | pPAFAH FP conf inactive
Clc1cccc(-c2ccc(C3Nc4cccc5cccc(c45)N3)o2)c1	PAFAH1B3 FP inh 31.1, PAFAH1B2 inh 25.1, pPAFAH inh 38.5 (no result: UCH37 inh) | pPAFAH FP conf 38.0
O=C(CSc1nnc(-c2ccco2)c(-c2ccco2)n1)c1ccccc1	PAFAH2 inh 33, pPAFAH inh 54 | pPAFAH FP conf inactive
Cc1ccc(Cl)cc1NC(=O)c1cc2ccccc2cc1O	NR3A LBD binder 30, pPAFAH inh 35 (no result: UCH37 inh) | pPAFAH FP conf inactive

Assay outcomes as filed in PubChem BioAssay.
